LANA DNA inh – blocks KSHV LANA C-terminal domain binding to DNA; hit rate 0.078% among 340,000; MBP-C-LANA/FAM-LBS DNA binding, fluorescence polarization; AID 504423; inhibition, % at 9 µM;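 active = highest replicate inhibition at or above 60% at 9 µM, even if other replicates fall short; inactive = all replicates below 60% inhibition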;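 also: 0% = neutral control wells and 100% = 4 µM acridine orange control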
RTF Ca sens act – increases calcium sensitivity of human cardiac regulated thin filaments. P19429+P45379. IANBD-labeled TnC RTF fluorescence at EC20 calcium; 0% EC20 calcium, 100% full calcium. activation, % at 7.2 µM. hit rate 0.24% among 340,000. AID 493008;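 active = activation above the mean over all tested compounds plus 3 SD, cut at about 30% in these data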;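 also: rise in fluorescence read as greater calcium sensitivity of cardiac thin filaments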
Tn7 DDE FP – disrupts Tn7 cyclic peptide binding to fibrin D-Dimer-E complex; P02675; FP displacement of FITC-Tn7 peptide from fibrin DD(E); 0% = median of compound wells per plate; inhibition, % at 8.3 µM; hit rate 0.13% among 370,000;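 active = inhibition above the mean of compounds falling within the control limits plus 3 SD of them, cut at about 14% in these data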;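 also: 0% = plate median of compound wells and 100% = 10 µM Aha-Tn7 peptide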
Target sequence (P02675 whole entry, looked up): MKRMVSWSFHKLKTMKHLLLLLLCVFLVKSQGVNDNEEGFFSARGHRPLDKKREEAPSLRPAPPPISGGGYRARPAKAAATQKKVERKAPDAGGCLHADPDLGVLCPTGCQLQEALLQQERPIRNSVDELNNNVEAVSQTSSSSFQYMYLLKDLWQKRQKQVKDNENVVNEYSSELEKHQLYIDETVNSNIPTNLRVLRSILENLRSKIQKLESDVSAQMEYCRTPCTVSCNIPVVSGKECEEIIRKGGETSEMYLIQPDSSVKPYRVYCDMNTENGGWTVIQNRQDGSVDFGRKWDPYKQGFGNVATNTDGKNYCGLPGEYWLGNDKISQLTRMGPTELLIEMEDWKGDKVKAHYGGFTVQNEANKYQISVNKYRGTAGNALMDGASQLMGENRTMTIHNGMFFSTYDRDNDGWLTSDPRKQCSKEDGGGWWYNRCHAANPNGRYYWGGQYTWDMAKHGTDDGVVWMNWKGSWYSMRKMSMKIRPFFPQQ
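Assay system: Human fibrin DD(E) protein | Medium: Tris buffer with calcium and detergent, pH 7.8 | Reagent: 0.1 µM fluorescent Tn7 | Compound dosing: Single point at 8.3 µM | Times: 10 min preincubation, 3 h with tracer, room temperature | Detection: Fluorescence polarization of the labelled Tn7 tracer | Controls: Aha-Tn7 high control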
Tn6 DDE FP – disrupts Tn6 cyclic peptide binding to fibrin D-Dimer-E complex | Fibrin DD(E) TRITC-Tn6 fluorescence polarization displacement | inhibition, % at 8.3 µM | AID 720509 | hit rate 0.21% among 370,000;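 active = inhibition above a per-campaign cutoff: mean of compounds within control limits plus 3 SD, cut at about 15% in these data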;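 also: 0% = median of all compound wells on the plate and 100% = blocking peptide control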
Cardiac RTF inh – cardiac RTF calcium desensitization; IANBD-labeled cardiac RTF, Ca2+ fluorescence; P19429+P45379; inhibition, % at 7.15 µM; hit rate 0.12% among 340,000; AID 493244;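 active = inhibition above the mean inhibition of all tested compounds plus 3 SD, cut at about 17% in these data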;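 also: assay run at fixed EC70 calcium of 1.6 mM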
Keap1 Nrf2 FP – inhibitors of human Keap1-Nrf2 protein-protein interaction. Q14145. hit rate 0.15% among 340,000. inhibition, % at 9.4 µM. Keap1 Kelch-Nrf2 peptide fluorescence polarization, 1536-well; in the data active = inhibition above about 12%;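 also: human Keap1 Kelch domain with fluorescein labeled Nrf2 9mer peptide probe; 0% = neutral control wells and 100% = peptide positive control; higher means more block of Keap1 binding to Nrf2 peptide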
RTF Ca inh conf – confirmation of inhibitors of cardiac thin filament calcium sensitivity; shares compounds with Cardiac RTF inh; inhibition, % at 7.15 µM; reconstituted cardiac thin filaments, calcium sensitivity fluorescence; hit rate 8% among 360; in the data active = inhibition above about 18%
The depositor's hits bear a star; x = no result given. Sampled rows, rich in hits. Any-hit rate of the full collection: about 0.73%.

SMILES	LANA DNA inh	RTF Ca sens act	Tn7 DDE FP	Tn6 DDE FP	Cardiac RTF inh	Keap1 Nrf2 FP	RTF Ca inh conf
O=C1N[C@@H](Cc2ccccc2)C(=O)N2CCCC12 (some centres undefined)	-2	-3	6	-4	0	0	x
O=C1C=CC2=C3c4cc(O)c(O)cc4CC3(O)COC2=C1O (centres undefined)	107*	-29	10	-4	37*	-8	34*
CCOC(=O)/C(C#N)=C\c1cc(C)n(-c2ccccc2)c1C	-2	4	5	4	-12	0	x
COc1cccc(/C=N/Nc2nc3ccccc3[nH]2)c1O	0	-5	1	-14	-1	-6	x
CCCC[C@H](C(=O)N(CC)c1ccccc1)[C@@H](O)c1ccc(Cl)cc1	x	x	4	0	x	x	x
O=C1CC(c2ccccc2)c2ccccc21 (centres undefined)	7	-2	4	6	-6	2	x
CCCCn1c(SC(C)C(=O)NCC2CCCO2)nc2cc(C(=O)OC)ccc2c1=O (centres undefined)	-11	-4	-11	-4	19*	2	-4
CCOc1ccc2nc3cc(N=Nc4ccc(N)nc4N)ccc3c(N)c2c1	0	-12	x	x	25*	5	41*
Cc1ccccc1OCC(=O)OCC(=O)NCCNC(=O)COC(=O)COc1ccccc1C	0	-10	1	9	17*	-2	0
CN(c1ccccc1)S(=O)(=O)c1ccccc1Br	2	4	4	-4	17*	-3	0
COC(=O)[C@]12C[C@H](CC(=O)N3CCN(C(=O)C4CC4)CC3)C(=O)N(Cc3ccc(Cl)cc3Cl)C1=C[C@H](C1CCCC1)O[C@@H]2C	x	x	-3	-5	x	x	x
CCOC(=O)Cc1cc(-c2ccc(O)cc2)nc2ccc3ccccc3c12	-1	-28	-5	-12	-1	-1	x
CC1(C(=O)NS(=O)(=O)C2CC2)CCCN(C(=O)c2c(F)cccc2F)C1 (centres undefined)	x	x	-6	6	x	x	x
Cc1ccc(C)n1Cc1ccc(C(=O)O)cc1	114*	-35	x	x	71*	-4	22*
Cc1cccn2c(=O)c3cc(C#N)c(=NC(=O)c4cccs4)n(CC(C)C)c3nc12	1	8	-7	6	-8	1	x
COc1cccc2c1NC(C(=O)O)C1CC=CC21 (centres undefined)	58	-36	x	x	19*	1	15
COc1ccc(-c2cc(C(=O)N(C3CCCCC3)C3CCCCC3)no2)cc1	x	x	3	-5	x	x	x
CC(C)c1ccc([C@@H]2O[C@H](CCc3ccccc3)CC3=C2C(=O)OC(C)(C)O3)cc1	x	x	3	-8	x	x	x
CC1CCN(C(=O)COC(=O)CSc2ccc(C(N)=O)cc2[N+](=O)[O-])CC1	0	-1	-1	1	17*	-4	1
NC(=S)Nc1nc2ccccc2s1	1	-6	0	1	19*	2	-5
COC(=O)[C@H](C(C)C)N1CCc2nnn(Cc3ccc(C)cc3)c2-c2cc(F)ccc2S1(=O)=O	x	x	3	2	x	x	x
Cc1cccc(C)c1NC(=O)C(c1ccnc2ccccc12)N1CCN(CCN(C)C)CC1 (centres undefined)	x	x	2	-1	x	x	x
CCCCNC(=O)CSc1nc2ccc(N3CCOCC3)cc2c(=O)n1Cc1ccc(OC)cc1	-2	1	-2	-2	19*	-6	-1
COc1ccc(S(=O)(=O)n2ccc(-c3ccc(OCCN(C)c4ccccn4)cc3)n2)cc1	-1	-2	0	2	17*	-2	-2
CC1=CC(C)(C)C(C(=O)O)C(C(=O)O)C1 (centres undefined)	1	10	-3	-4	18*	-3	-6
SMILES	LANA DNA inh	RTF Ca sens act	Tn7 DDE FP	Tn6 DDE FP	Cardiac RTF inh	Keap1 Nrf2 FP	RTF Ca inh conf
CCCCCCCCCCCCCCCC(=O)OC(CC(=O)O)C[N+](C)(C)C (centres undefined)	1	5	5	-1	18*	5	-5
CC1(Cc2cccc(C(F)(F)F)c2)C(=O)Nc2ccc(-c3ccc(F)c(Cl)c3)cc21 (centres undefined)	x	x	0	0	x	x	x
N#CCC[C@H]1CC[C@]2(CCCN(C(=O)c3ccccc3)C2)O1	x	x	0	1	x	x	x
O=S(=O)(c1ccc2ncn(O)c2c1)N1CCOCC1	1	-2	1	5	22*	-1	-9
O=c1cc2c(=O)oc3cc(O)c(O)oc3c2c(O)c1O	112*	-51	-13	10	87*	-3	68*
C[C@H](O)[C@@H]1CN2CCc3ccc(N4CCOCC4)cc3[C@@H]2C[C@@H]1N(C)C(=O)c1cccc(Cl)c1	x	x	-3	2	x	x	x
C[C@@H]1ON(C)[C@H]2C[C@H]3c4cc(Br)ccc4CCN3C[C@@H]12	x	x	6	3	x	x	x
CCOc1ccc(CN(C)C(=O)c2cccnc2OCC)cc1OC	-1	-3	-1	4	18*	2	0
O=C(O)/C=C/C(O)c1ccc(Cl)cc1 (centres undefined)	0	-3	13	2	18*	-2	-5
COC(=O)[C@@]1(OC(C)=O)CC(OC(C)=O)[C@H](OC(C)=O)[C@H](OC(C)=O)C1Br (some centres undefined)	x	x	0	6	x	x	x
COC(=O)[C@]12C[C@H](CC(=O)NCc3cccs3)C(=O)N(Cc3cccc4ccccc34)C1=C[C@H](C(C)C)O[C@@H]2C1CC1	x	x	-2	6	x	x	x
C=CCN1C(=O)c2ccc(C(=O)OCC(=O)N3CCN(c4ccccc4)CC3)cc2C1=O	0	4	-5	6	21*	6	-3
CCc1nc2c(OCc3cc(Cl)cc(Cl)c3)cccn2c1N(C)C(=O)c1ccc(OC)cc1	x	x	-3	4	x	x	x
Cc1nn(-c2cccc(C(F)(F)F)c2)c(Cl)c1/C=N/Nc1cccc(C(=O)O)c1	1	4	1	-1	21*	0	-1
O=C(O)C(Cc1ccccc1)N1C(=O)/C(=C/C=C/c2ccco2)SC1=S (centres undefined)	106*	-20	-2	2	64*	26*	27*
Cc1ccc(-n2c(SCC(=O)NN=Cc3c[nH]c4ccccc34)nnc2-c2ccccc2)cc1	x	x	1	-1	x	x	x
O=c1c(O)cccc2cc(O)c(O)c(O)c12	82*	-40	-6	-2	87*	-5	51*
COc1cccc(C2C3CN(C)CC=C3C(C#N)=C(N)C2(C#N)C#N)c1OC (centres undefined)	36	25	-2	0	-38	10	x
Cc1ccc(NC(=O)C(c2ccccc2)N2CCN(CC(=O)N3CCOCC3)CC2)cc1 (centres undefined)	1	-5	-1	-6	-3	2	x
C[C@H]1CN=C(Nc2ccccc2)N1CCCC1CCCC1	2	1	1	1	19*	-4	-2
N#CC(=Cc1ccc(-c2ccccc2)cc1)C(=O)c1ccccc1	x	x	-2	2	x	x	x

High-throughput results as filed in PubChem BioAssay.
